{"data": "Measurements pooled from the literature", "target": "cAMP-dependent protein kinase catalytic subunit PRKX (PRKX, Homo sapiens, UniProt P51817)", "Sequence (P51817 1-358, as in one of the studies)": "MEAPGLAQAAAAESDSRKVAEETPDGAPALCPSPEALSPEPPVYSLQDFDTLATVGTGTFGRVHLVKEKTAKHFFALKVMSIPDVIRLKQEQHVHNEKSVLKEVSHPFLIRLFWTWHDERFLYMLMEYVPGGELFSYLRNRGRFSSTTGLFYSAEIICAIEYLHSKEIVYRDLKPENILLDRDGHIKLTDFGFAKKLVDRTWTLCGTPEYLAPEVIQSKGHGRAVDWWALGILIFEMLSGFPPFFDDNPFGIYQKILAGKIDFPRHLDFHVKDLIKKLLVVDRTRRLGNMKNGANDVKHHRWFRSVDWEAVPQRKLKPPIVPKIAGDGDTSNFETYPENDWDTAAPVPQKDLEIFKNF", "note": "Lines come from different studies, so protocols differ."}
{"Compound": "O=C(N[C@H]1CCCCC/C=C\\C2C[C@@]2(C(=O)O)NC(=O)[C@@H]2C[C@@H](Oc3ccncc3)CN2C1=O)OC1CCCC1 (some centres unmarked)", "observed": "cell-free assay", "method": "competition with immobilised ligand", "tested at": "1 µM", "remaining binding [%]": 80}
{"Compound": "O=C(NCC1CCOCC1)c1n[nH]cc1NC(=O)c1c(F)cccc1F", "observed": "binding", "method": "competition with immobilised ligand", "tested at": "1 µM", "remaining binding [%]": 100}
{"Compound": "CN(c1nccc(-c2cnn3ncccc23)n1)C1CC1", "observed": "binding", "tested at": "1 µM", "remaining binding [%]": 98}
{"Compound": "CO[C@H]1CC[C@H](CNc2ccc(S(=O)(=O)NC(=O)c3ccc(N4CCN(CC5=C(c6ccc(Cl)cc6)CC(C)(C)CC5)CC4)cc3Oc3cnc4[nH]ccc4c3)cc2[N+](=O)[O-])CC1", "observed": "cell-free assay", "method": "competition with immobilised ligand", "tested at": "1 µM", "remaining binding [%]": 100}
{"Compound": "CN(C)c1ncc(F)c(-c2cnn3ncccc23)n1", "observed": "binding", "tested at": "1 µM", "remaining binding [%]": 100}
{"Compound": "C[C@@H](c1ccc(-n2cnc3c(N)ncnc32)cc1)N1CCc2nn(C)c(Cc3ccccc3)c2C1=O", "observed": "binding", "method": "competition with immobilised ligand", "tested at": "0.1 µM", "remaining binding [%]": 96}
{"Compound": "N[C@H]1CCN(c2nccc(-c3cnn4ncccc34)n2)C1", "observed": "binding", "tested at": "1 µM", "remaining binding [%]": 100}
{"Compound": "C[C@@H]1CN(c2cc(-c3nn(C)c4ccc(OC5(C)CC5)cc34)ncn2)C[C@H](C)O1", "observed": "cell-free assay", "method": "competition with immobilised ligand", "tested at": "1 µM", "remaining binding [%]": 92}
{"Compound": "CNC(=O)[C@@H]1CC[C@@H](n2c(-c3ccc4cnccc4c3)nc3ccc(C(=O)NCc4cccc(C(N)=O)c4)cc32)C1", "observed": "binding", "method": "competition with immobilised ligand", "tested at": "1 µM", "remaining binding [%]": 100}
{"Compound": "Cc1cc(C)c(-n2ccn3nc(-c4cccnc4)cc23)cc1NC(=O)c1cc(C#N)cc(S(F)(F)(F)(F)F)c1", "observed": "cell-free assay", "method": "competition with immobilised ligand", "tested at": "0.1 µM", "remaining binding [%]": 68.5}
{"Compound": "O=C(c1ccc(Nc2ncc(Cl)c(-c3ccc(Cl)s3)n2)cc1)N1CCC(N2CCCC2)CC1", "observed": "binding", "method": "competition with immobilised ligand", "tested at": "1 µM", "remaining binding [%]": 95}
{"Compound": "CN(CCCC(F)(F)F)c1nccc(-c2cnn3ncccc23)n1", "observed": "binding", "tested at": "1 µM", "remaining binding [%]": 100}
{"Compound": "Nc1ncc2c(n1)-c1c([nH]c3ccc(C#CC4CC4)cc13)CCCC2", "observed": "binding", "method": "competition with immobilised ligand", "tested at": "1 µM", "remaining binding [%]": 79}
{"Compound": "C[C@@H]1CCN(c2nccc(-c3cnn4ncccc34)n2)C1", "observed": "binding", "tested at": "1 µM", "remaining binding [%]": 100}
{"Compound": "COc1cnc(Nc2cccc(S(N)(=O)=O)c2)nc1N1CCN(c2ccccc2)CC1", "observed": "binding", "method": "competition with immobilised ligand", "tested at": "1 µM", "remaining binding [%]": 100}
{"Compound": "O=C(c1ccc(Nc2nccc(-c3cc4ccccc4s3)n2)cc1)N1CCC(N2CCCC2)CC1", "observed": "binding", "method": "competition with immobilised ligand", "tested at": "1 µM", "remaining binding [%]": 83}
{"Compound": "COCCOc1nc(-c2ccc(Cl)nc2)nc2c1CN(C(=O)c1ncn3ccccc13)CC2", "observed": "cell-free assay", "method": "competition with immobilised ligand", "tested at": "0.1 µM", "remaining binding [%]": 100}
{"Compound": "O=C(NCCCN1CCOCC1)c1ccc(Nc2ncc(Cl)c(-c3ccc(Cl)s3)n2)cc1", "observed": "binding", "method": "competition with immobilised ligand", "tested at": "1 µM", "remaining binding [%]": 100}
{"Compound": "Cc1c(NC(=O)c2cc(C(N)=O)nc3cc(F)ccc23)c(C(F)(F)F)nn1Cc1ccc(C(C)(C)C)cc1", "observed": "cell-free assay", "method": "competition with immobilised ligand", "tested at": "1 µM", "remaining binding [%]": 94}
{"Compound": "CN(C)c1nccc(-c2cnn3ncccc23)n1", "observed": "binding", "tested at": "1 µM", "remaining binding [%]": 100}
